NR2E3 ag-1: activates human NR2E3 receptor; Q9Y5X4; CHO-S Gal4-NCOR/VP16-NR2E3 two-hybrid, luciferase; inhibition of corepressor binding, % at 3.98 µM; actives 0.35% (n = 360,000); AID 602229;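 active = inhibition above the mean of all tested compounds plus 3 SD, cut at about 70% in these data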;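 also: 0% = DMSO with NR2E3 transfected cells and 100% = cells lacking NR2E3 construct; higher means lower luciferase signal from less NR2E3 corepressor binding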
Target sequence (Q9Y5X4 whole entry, looked up, the tested form may be a part): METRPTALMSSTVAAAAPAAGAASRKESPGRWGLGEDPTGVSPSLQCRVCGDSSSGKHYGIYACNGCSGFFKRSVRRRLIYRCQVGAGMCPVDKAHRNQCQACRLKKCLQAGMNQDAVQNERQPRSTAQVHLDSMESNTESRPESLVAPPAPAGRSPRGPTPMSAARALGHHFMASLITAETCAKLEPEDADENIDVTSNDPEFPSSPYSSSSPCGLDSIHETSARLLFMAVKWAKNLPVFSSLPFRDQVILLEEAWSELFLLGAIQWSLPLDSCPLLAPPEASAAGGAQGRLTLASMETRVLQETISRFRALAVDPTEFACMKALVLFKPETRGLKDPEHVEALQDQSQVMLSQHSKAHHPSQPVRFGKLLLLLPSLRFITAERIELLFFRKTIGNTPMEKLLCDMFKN
GalR3 antag: human GalR3 antagonism | actives 0.44% (n = 360,000) | inhibition, % at 3 µM | HEK293 GalR3-CNG cAMP membrane potential fluorescence; galR3 body fused to GalR1 C-terminus | AID 651719 | O60755;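 active = inhibition above the screen-wide average plus 3 SD, cut at about 13% in these data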;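 also: forskolin and galanin both at EC90 stimulate the cells; cAMP rise reported by CNG channel membrane potential dye signal; 0% = forskolin plus galanin with DMSO and 100% = forskolin alone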
Target sequence (O60755 1-299 limits assumed): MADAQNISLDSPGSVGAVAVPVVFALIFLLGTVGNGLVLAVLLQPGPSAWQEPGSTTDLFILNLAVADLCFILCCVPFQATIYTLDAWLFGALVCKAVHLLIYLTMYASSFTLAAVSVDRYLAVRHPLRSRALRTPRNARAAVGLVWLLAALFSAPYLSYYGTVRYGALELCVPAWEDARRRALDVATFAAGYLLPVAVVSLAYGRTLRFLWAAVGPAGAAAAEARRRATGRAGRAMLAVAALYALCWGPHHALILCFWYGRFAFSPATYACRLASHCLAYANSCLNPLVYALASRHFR
Jurkat NFkB inh: inhibitors of the PMA/ionomycin-induced NF-kB reporter in Jurkat cells | PMA/ionomycin-induced NF-kB luciferase reporter, luminescence | inhibition, % at 4 µM | actives 0.53% (n = 330,000) | AID 435003; in the data active = inhibition above about 50%
Gli-Sufu block: blocks Gli-Sufu signaling in a luciferase reporter | AID 588413 | actives 0.74% (n = 340,000) | Sufu-KO-LIGHT fibroblasts, Gli luciferase reporter luminescence | inhibition, % at 5 µM;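 active = inhibition above about 55%, limit read from the data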;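 also: 0% = DMSO-treated cells and 100% = wells with medium but no cells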
NR2E3 ag-2: agonists of human nuclear receptor NR2E3 | GST-NR2E3/biotin-RetCOR TR-FRET, 1536-well | inhibition of corepressor binding, % at 4.78 µM | actives 0.12% (n = 320,000);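 active = percent inhibition above the cutoff of mean plus 3 SD of all tested compounds, set per screening campaign, cut at about 20% in these data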;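 also: 0% = DMSO wells and 100% = biotin wells as full block of FRET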
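System: GST-tagged NR2E3 plus biotinylated RetCOR corepressor; Buffer or medium: pH 7.5 Tris-based buffer; Probe or stimulus: RetCOR corepressor, biotinylated, 7 nM; Doses: compound at 4.8 µM, single dose; Schedule: 5 h incubation at 4 °C; Technique: time-resolved FRET; Evaluation: percent inhibition of TR-FRET ratio; Replication: one well per compound, singlicate testing.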
697 NFkB inh: inhibitors of the PMA/ionomycin-induced NF-kB reporter in 697 B cells | 697 B-cell NF-kB luciferase reporter, 16 h | inhibition, % at 4 µM | actives 0.33% (n = 330,000) | AID 435022; in the data active = inhibition above about 35%
Jurkat NFkB conf: inhibitors of the PMA/ionomycin-induced NF-kB reporter in Jurkat cells, retest | Jurkat NF-kB luciferase, 16 h | shares compounds with Jurkat NFkB inh | AID 435020 | inhibition, % at 4 µM | actives 27% (n = 2,700);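 active = inhibition reaching about 45% at 4 µM in either replicate, limit read from the data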;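 also: plate controls were PMA/ionomycin stimulated DMSO wells for no effect and unstimulated DMSO wells for full effect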
Starred values were filed as active, the others as inactive; nt = no result shown. The list is not random: actives were taken first. Their share in the collection is about 1.8%.

SMILES | NR2E3 ag-1 | GalR3 antag | Jurkat NFkB inh | Gli-Sufu block | NR2E3 ag-2 | 697 NFkB inh | Jurkat NFkB conf
CN(C)S(=O)(=O)c1ccc(Nc2nc(C3CC3)nc3c2nnn3Cc2ccccc2Cl)cc1 | 9 | -8 | 57* | 45 | 1 | -16 | 65*
CC(=O)NC12CC3CC(C1)CC(C(=O)OCC(=O)c1ccc4c(c1)OCCO4)(C3)C2 | -57 | -2 | -164 | -33 | -1 | -8 | -81
O=C1CN(C(=O)c2cccc(Br)c2)c2ccccc2N1 | -22 | -9 | 52* | -7 | 1 | -39 | 16
NC(=O)[C@@H]1CCCN1C(=O)[C@H]1O[C@@H](n2ccc(N)nc2=O)[C@H](O)[C@@H]1O | nt | -8 | nt | nt | nt | nt | nt
O=C1C(=C2SCCCS2)CC/C1=C\c1ccc(F)cc1 | -21 | -2 | 3 | 0 | -2 | -146 | nt
CC(C)c1ccc(-n2cnn(-c3ncccc3[N+](=O)[O-])c2=O)cc1 | -174 | -5 | -204 | -119 | 1 | -155 | -126
CCOc1ccc(Nc2nc(N)nc(CCl)n2)cc1 | -35 | -1 | 59* | 9 | -3 | -11 | 10
Fc1ccccc1CSc1nnc(-c2ccccc2)o1 | -140 | -3 | -156 | -126 | -1 | -150 | -65
O=C(/C=C/c1ccc(O)c(O)c1)OCCc1ccccc1 | 33 | 1 | 55* | 50 | 5 | -71 | 4
COc1ccccc1CNC(=O)c1csc(Cc2ccc(Cl)cc2)n1 | 3 | -3 | 71* | nt | 2 | 0 | 18
COC(=O)C1=C(C)N(Cc2ccccc2C(F)(F)F)C(=NCc2ccc(OC)cc2)NC1CCc1ccccc1 (configuration not stated) | nt | 1 | nt | nt | nt | nt | nt
O=C(/C=C(\Nc1ccc(F)cc1)c1ccccc1)c1ccccc1 | nt | 1 | nt | nt | nt | nt | nt
O=C(Nc1ccccc1)c1nc2ccccc2s1 | -52 | -5 | -205 | -100 | 2 | -131 | -96
COC(=O)[C@]1(C)N[C@H](CN(C)C(=O)COc2ccccc2)[C@@H]2C(=O)N(C)C(=O)[C@@H]21 | 0 | -6 | 11 | -5 | nt | 16 | nt
Cc1ccc(Nc2nc(N)nc(CCl)n2)c(C)c1 | -11 | -8 | 90* | 68* | 3 | -152 | 4
CCCN1CCN(CCCNC(=O)c2ccc(CS(=O)c3ccc(OC)cc3)o2)CC1 (configuration not stated) | 2 | -9 | 1 | -9 | -3 | 3 | nt
Nc1nc2c(ncn2[C@@H]2O[C@H](C(=O)N[C@H](Cc3ccccc3)C(=O)O)[C@@H](O)[C@H]2O)c(=O)[nH]1 | nt | -6 | nt | nt | nt | nt | nt
O=[N+]([O-])c1ccc2nc(C3CCCCC3)[nH]c2c1 | -46 | -3 | -12 | 21 | 1 | -3 | nt
O=C(NC(=S)Nc1ccc2c(c1)OCCO2)c1ccccc1 | -137 | -6 | -210 | -87 | 1 | -235 | -99
Cc1nnc(N2C(=O)C(=O)/C(=C(/O)c3ccc4c(c3)OCCO4)C2c2ccc(F)cc2)s1 (configuration not stated) | -21 | 1 | -4 | -13 | 3 | 2 | nt
CCc1nn(CCCC(=O)NC2CCCCC2C)c(=O)c2cc3occc3n12 (configuration not stated) | 12 | -4 | nt | nt | nt | nt | nt
O=C(Nc1ccc(N2CCCCCC2)cc1)c1ccc[nH]1 | -118 | -5 | -199 | -70 | -2 | -110 | -37
CC(=O)c1nn(-c2ccc(Cl)cc2)c(=O)[nH]c1=O | 10 | -10 | -10 | -3 | 0 | -23 | nt
CC(C)Nc1nc(N)c(C(=O)C23CC4CC(CC(C4)C2)C3)s1 | -8 | 3 | -13 | -1 | 0 | -8 | nt
CCCC(=Nc1ccccc1OC)C1=C(O)CC(c2ccccc2)CC1=O (configuration not stated) | -3 | 3 | 14 | -18 | -1 | 7 | nt
SMILES | NR2E3 ag-1 | GalR3 antag | Jurkat NFkB inh | Gli-Sufu block | NR2E3 ag-2 | 697 NFkB inh | Jurkat NFkB conf
CCOc1ccccc1N1CC(O)=C(c2nc3ccccc3s2)C1=N | -16 | -1 | 59* | 9 | 5 | -11 | 47
O=C(NCc1ccccc1)C1C(c2ccc3c(c2)OCO3)=Nc2ccccc2N1C(=O)c1ccco1 (configuration not stated) | nt | -9 | nt | nt | nt | nt | nt
Cc1ccc(C(=O)N2CCC[C@@H]2C(=O)N2CCC[C@H]2C(=O)NCc2ccccc2)cc1C | nt | -3 | nt | nt | nt | nt | nt
CN(C)c1ccc(C=C2C=C(c3ccccc3)OC2=O)cc1 | -19 | -7 | nt | nt | nt | nt | nt
CC(=NCCc1c(C)[nH]c2ccc(C)cc12)C1=C(O)CC(c2ccccc2)CC1=O (configuration not stated) | -70 | 0 | 56* | 2 | -1 | -66 | 8
CCOc1ccc(S(=O)(=O)Nc2nc3ccccc3nc2Cl)cc1 | 5 | -8 | -3 | -6 | 3 | 11 | nt
Cn1c(SC2=CS(=O)(=O)c3ccccc32)nc2ccccc21 | 18 | 1 | 74* | 10 | -2 | -88 | 39
C[C@@H]1COc2cccc(NC3CC3)c2S(=O)(=O)N1 | nt | 3 | nt | nt | nt | nt | nt
COc1ccc(CN2C[C@@]3(O)CC[C@@H](O)[C@@H](OC)[C@@H]3[C@@]2(C)[C@H](O)CC=C(C)C)cc1 | nt | -8 | nt | nt | nt | nt | nt
CC1=Nc2cc(C(=O)NCc3ccco3)ccc2Sc2ccc(C)cc21 | -3 | -3 | 51* | 30 | -2 | 7 | 18
Cc1cccc(NC(=S)N/C(=N/S(=O)(=O)c2ccccc2)c2ccccc2)c1 | -79 | -6 | -26 | -21 | 0 | -35 | nt
COc1cccc(/C=N/Nc2ccc(C(=O)O)cc2)c1O | 32 | -5 | 88* | 73* | -5 | -32 | 57*
C/C(=N\Nc1nncc2ccccc12)c1cccc(OC(F)F)c1 | -163 | -3 | -153 | 4 | -2 | -202 | -81
O=C(COc1coc(CN2CCN(c3ccccc3)CC2)cc1=O)NC1CCCCC1 | 10 | -5 | 6 | -14 | 0 | -2 | nt
COc1cc(NC(=O)COC(=O)c2cnccn2)c(C)cc1[N+](=O)[O-] | -3 | -1 | -7 | 35 | 1 | -9 | nt
c1ccc(C2=Nn3c(nnc3-c3cccs3)SC2)cc1 | -9 | -5 | 10 | -3 | 0 | 8 | nt
COc1ccc2cc(-c3ccsc3)ncc2c1 | -84 | -9 | -151 | -76 | 0 | -156 | -92
C=CCNc1cccc2c1S(=O)(=O)N[C@H](C)CO2 | nt | -5 | nt | nt | nt | nt | nt
CC(NC1=CC(=O)c2cccnc2C1=O)C(O)c1ccccc1 (configuration not stated) | 10 | -6 | nt | -8 | nt | nt | nt
NC(=O)C(CCCCN1CCCCC1)(c1ccccc1)c1ccccc1 | 0 | -5 | nt | 15 | nt | nt | nt

Screening results deposited in PubChem by several laboratories.
